Converted amounts (≈) assume the structure as drawn.
Columns and labels:
Format in all cases: functional
Staphylococcus aureus = assay: Antibacterial activity against Staphylococcus aureus after 16 to 18 hrs by serial dilution method; details: for MIC: Staphylococcus aureus
Procedure, shortened: (§1)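 The test compound was dissolved in DMF and serially diluted. A standard drop of the prepared microbial culture was added to each dilution, and tubes were incubated at 37 °C for 16–18 h. MIC was taken as the highest dilution that stayed clear with no visible turbidity.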

Escherichia coli = assay: Antibacterial activity against Escherichia coli after 16 to 18 hrs by serial dilution method; details: for MIC: Escherichia coli; procedure, shortened: as §1
Pseudomonas aeruginosa = assay: Antibacterial activity against Pseudomonas aeruginosa after 16 to 18 hrs by serial dilution method; details: for MIC: Pseudomonas aeruginosa; procedure, shortened: as §1
Klebsiella pneumoniae = assay: Antibacterial activity against Klebsiella pneumoniae after 16 to 18 hrs by serial dilution method; details: for MIC: Klebsiella pneumoniae
Talaromyces marneffei = assay: Antifungal activity against Penicillium marneffei after 16 to 18 hrs by serial dilution method; details: for MIC: Talaromyces marneffei; procedure, shortened: as §1
[1] = tested on: Trichophyton mentagrophytes; assay: Antifungal activity against Trichophyton mentagrophytes after 16 to 18 hrs by serial dilution method; details: for MIC: Trichophyton mentagrophytes
Aspergillus flavus = assay: Antifungal activity against Aspergillus flavus after 16 to 18 hrs by serial dilution method; details: for MIC: Aspergillus flavus; procedure, shortened: as §1
Aspergillus fumigatus = assay: Antifungal activity against Aspergillus fumigatus after 16 to 18 hrs by serial dilution method; details: for MIC: Aspergillus fumigatus

Row | Compound | inhibition zone (IZ) (Staphylococcus aureus) [mm] | MIC (Staphylococcus aureus) [µg/mL] | inhibition zone (IZ) (Escherichia coli) [mm] | MIC (Escherichia coli) [µg/mL] | inhibition zone (IZ) (Pseudomonas aeruginosa) [mm] | MIC (Pseudomonas aeruginosa) [µg/mL] | inhibition zone (IZ) (Klebsiella pneumoniae) [mm] | MIC (Klebsiella pneumoniae) [µg/mL] | inhibition zone (IZ) (Talaromyces marneffei) [mm] | MIC (Talaromyces marneffei) [µg/mL] | inhibition zone (IZ) [1] [mm] | MIC [1] [µg/mL] | inhibition zone (IZ) (Aspergillus flavus) [mm] | MIC (Aspergillus flavus) [µg/mL] | inhibition zone (IZ) (Aspergillus fumigatus) [mm] | MIC (Aspergillus fumigatus) [µg/mL]
1 | COc1cc(-c2nnc(-c3ccccc3COc3ccccc3C)o2)cc(OC)c1OC | 16 | 6.25 (≈ 14.5 µM) | 16 | 6.25 (≈ 14.5 µM) | 16 | 6.25 (≈ 14.5 µM) | 16 | 6.25 (≈ 14.5 µM) | 16 | 6.25 (≈ 14.5 µM) | 16 | 6.25 (≈ 14.5 µM) | 16 | 6.25 (≈ 14.5 µM) | 16 | 6.25 (≈ 14.5 µM)
2 | COc1cc(-c2nnc(-c3ccccc3COc3cccc(C)c3)o2)cc(OC)c1OC | 16 | 6.25 (≈ 14.5 µM) | 16 | 6.25 (≈ 14.5 µM) | 16 | 6.25 (≈ 14.5 µM) | 16 | 6.25 (≈ 14.5 µM) | 16 | 6.25 (≈ 14.5 µM) | 11 | 12.5 (≈ 28.9 µM) | 11 | 12.5 (≈ 28.9 µM) | 16 | 6.25 (≈ 14.5 µM)
3 | COc1cc(-c2nnc(-c3ccccc3COc3ccc(C)cc3)o2)cc(OC)c1OC | 16 | 6.25 (≈ 14.5 µM) | 16 | 6.25 (≈ 14.5 µM) | 16 | 6.25 (≈ 14.5 µM) | 16 | 6.25 (≈ 14.5 µM) | 16 | 6.25 (≈ 14.5 µM) | 11 | 12.5 (≈ 28.9 µM) | 11 | 12.5 (≈ 28.9 µM) | 16 | 6.25 (≈ 14.5 µM)
4 | COc1cc(-c2nnc(-c3ccccc3COc3ccc(Cl)cc3)o2)cc(OC)c1OC | 16 | 6.25 (≈ 13.8 µM) | 16 | 6.25 (≈ 13.8 µM) | 16 | 6.25 (≈ 13.8 µM) | 16 | 6.25 (≈ 13.8 µM) | 16 | 6.25 (≈ 13.8 µM) | 16 | 6.25 (≈ 13.8 µM) | 16 | 6.25 (≈ 13.8 µM) | 16 | 6.25 (≈ 13.8 µM)
5 | Cc1ccccc1OCc1ccccc1-c1nnc(-c2ccccc2F)o1 | 16 | 6.25 (≈ 17.3 µM) | 16 | 6.25 (≈ 17.3 µM) | 16 | 6.25 (≈ 17.3 µM) | 16 | 6.25 (≈ 17.3 µM) | 16 | 6.25 (≈ 17.3 µM) | 16 | 6.25 (≈ 17.3 µM) | 16 | 6.25 (≈ 17.3 µM) | 16 | 6.25 (≈ 17.3 µM)
6 | Cc1cccc(OCc2ccccc2-c2nnc(-c3ccccc3F)o2)c1 | 16 | 6.25 (≈ 17.3 µM) | 16 | 6.25 (≈ 17.3 µM) | 16 | 6.25 (≈ 17.3 µM) | 16 | 6.25 (≈ 17.3 µM) | 16 | 6.25 (≈ 17.3 µM) | 16 | 6.25 (≈ 17.3 µM) | 11 | 12.5 (≈ 34.7 µM) | 11 | 12.5 (≈ 34.7 µM)
7 | Cc1ccc(OCc2ccccc2-c2nnc(-c3ccccc3F)o2)cc1 | 16 | 6.25 (≈ 17.3 µM) | 16 | 6.25 (≈ 17.3 µM) | 16 | 6.25 (≈ 17.3 µM) | 16 | 6.25 (≈ 17.3 µM) | 16 | 6.25 (≈ 17.3 µM) | 16 | 6.25 (≈ 17.3 µM) | 16 | 6.25 (≈ 17.3 µM) | 16 | 6.25 (≈ 17.3 µM)
8 | Fc1ccccc1-c1nnc(-c2ccccc2COc2ccc(Cl)cc2)o1 | 16 | 6.25 (≈ 16.4 µM) | 16 | 6.25 (≈ 16.4 µM) | 16 | 6.25 (≈ 16.4 µM) | 16 | 6.25 (≈ 16.4 µM) | 16 | 6.25 (≈ 16.4 µM) | 16 | 6.25 (≈ 16.4 µM) | 16 | 6.25 (≈ 16.4 µM) | 16 | 6.25 (≈ 16.4 µM)
9 | Cc1ccccc1OCc1ccccc1-c1nnc(-c2ccccc2)o1 | <10 | 25 (≈ 73 µM) | <10 | 25 (≈ 73 µM) | <10 | 25 (≈ 73 µM) | <10 | 25 (≈ 73 µM) | <10 | 25 (≈ 73 µM) | <10 | 25 (≈ 73 µM) | <10 | 25 (≈ 73 µM) | <10 | 25 (≈ 73 µM)
10 | Cc1cccc(OCc2ccccc2-c2nnc(-c3ccccc3)o2)c1 | <10 | 25 (≈ 73 µM) | <10 | 25 (≈ 73 µM) | <10 | 25 (≈ 73 µM) | <10 | 25 (≈ 73 µM) | <10 | 25 (≈ 73 µM) | <10 | 25 (≈ 73 µM) | <10 | 25 (≈ 73 µM) | <10 | 25 (≈ 73 µM)
11 | Cc1ccc(OCc2ccccc2-c2nnc(-c3ccccc3)o2)cc1 | <10 | 25 (≈ 73 µM) | <10 | 25 (≈ 73 µM) | <10 | 25 (≈ 73 µM) | <10 | 25 (≈ 73 µM) | <10 | 25 (≈ 73 µM) | <10 | 25 (≈ 73 µM) | <10 | 25 (≈ 73 µM) | <10 | 25 (≈ 73 µM)
12 | Clc1ccc(OCc2ccccc2-c2nnc(-c3ccccc3)o2)cc1 | <10 | 25 (≈ 68.9 µM) | <10 | 25 (≈ 68.9 µM) | <10 | 25 (≈ 68.9 µM) | <10 | 25 (≈ 68.9 µM) | <10 | 25 (≈ 68.9 µM) | <10 | 25 (≈ 68.9 µM) | <10 | 25 (≈ 68.9 µM) | <10 | 25 (≈ 68.9 µM)
13 | Cc1cc(C)cc(-c2nnc(-c3ccccc3COc3ccccc3C)o2)c1 | 11 | 12.5 (≈ 33.7 µM) | 11 | 12.5 (≈ 33.7 µM) | 11 | 12.5 (≈ 33.7 µM) | 11 | 12.5 (≈ 33.7 µM) | 11 | 12.5 (≈ 33.7 µM) | 11 | 12.5 (≈ 33.7 µM) | 11 | 12.5 (≈ 33.7 µM) | 16 | 6.25 (≈ 16.9 µM)
14 | Cc1cccc(OCc2ccccc2-c2nnc(-c3cc(C)cc(C)c3)o2)c1 | 11 | 12.5 (≈ 33.7 µM) | 11 | 12.5 (≈ 33.7 µM) | 11 | 12.5 (≈ 33.7 µM) | 11 | 12.5 (≈ 33.7 µM) | 11 | 12.5 (≈ 33.7 µM) | 11 | 12.5 (≈ 33.7 µM) | 11 | 12.5 (≈ 33.7 µM) | 16 | 6.25 (≈ 16.9 µM)
15 | Cc1ccc(OCc2ccccc2-c2nnc(-c3cc(C)cc(C)c3)o2)cc1 | 11 | 12.5 (≈ 33.7 µM) | 11 | 12.5 (≈ 33.7 µM) | 11 | 12.5 (≈ 33.7 µM) | 11 | 12.5 (≈ 33.7 µM) | 11 | 12.5 (≈ 33.7 µM) | 11 | 12.5 (≈ 33.7 µM) | 11 | 12.5 (≈ 33.7 µM) | 11 | 12.5 (≈ 33.7 µM)
16 | Cc1cc(C)cc(-c2nnc(-c3ccccc3COc3ccc(Cl)cc3)o2)c1 | 11 | 12.5 (≈ 32 µM) | 11 | 12.5 (≈ 32 µM) | 11 | 12.5 (≈ 32 µM) | 11 | 12.5 (≈ 32 µM) | 11 | 12.5 (≈ 32 µM) | 11 | 12.5 (≈ 32 µM) | 11 | 12.5 (≈ 32 µM) | 11 | 12.5 (≈ 32 µM)
